Experiment [1] addresses Histone deacetylase. In words: Inhibition of HDAC in human HeLa-S3 cell lysates preincubated for 15 mins followed by HDAC-Glo substrate addition measured after 35 mins by fluorimetric method. The format is protein assay.
Experiment [2] addresses T1, Histone deacetylase (Homo sapiens) (UniProt Q13547+O15379+Q9UBN7+Q92769+Q9UQL6+Q8WUI4+Q9BY41+Q96DB2+P56524+Q9UKV0+Q969S8). In words: Inhibition of HDAC in human HeLa-S3 cell lysates assessed as residual activity at 1 x 10^-5 M preincubated for 15 mins followed by HDAC-Glo substrate addition measured after 35 mins by […] relative to control. The format is protein assay. An outline of the steps:
(§1)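 Lysate (1 μg total protein) in HDAC-Glo buffer was preincubated with inhibitor in DMSO for 15 min at room temperature. HDAC-Glo substrate/developer reagent was added and luminescence read after 35 min. Concentrations are final. Signal corrected for a no-lysate blank; % of DMSO control.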

The target in experiment [3] is T1, Histone deacetylase (Homo sapiens). In words: Inhibition of HDAC in human HeLa-S3 cell lysates assessed as residual activity at 5 x 10^-6 M preincubated for 15 mins followed by HDAC-Glo substrate addition measured after 35 mins by fluorimetric method relative to control. The format is protein assay. The gist of the method: as §1
Experiment [4] has the same target. In words: Inhibition of HDAC in human HeLa-S3 cell lysates assessed as residual activity at 2.5 x 10^-6 M preincubated for 15 mins followed by HDAC-Glo substrate addition measured after 35 mins by […] relative to control. The format is protein assay. An outline of the steps:
as §1

For experiment [5] the target is unchanged. In words: Inhibition of HDAC in human HeLa-S3 cell lysates assessed as residual activity at 1.25 x 10^-6 M preincubated for 15 mins followed by HDAC-Glo substrate addition measured after 35 mins by […] relative to control. Type of experiment: protein assay. An outline of the steps:
as §1

Experiment [6] has the same target. In words: Inhibition of HDAC in human HeLa-S3 cell lysates assessed as residual activity at 6.25 x 10^-6 M preincubated for 15 mins followed by HDAC-Glo substrate addition measured after 35 mins by […] relative to control. Type of experiment: protein assay.
Experiment [7] concerns the target Histone deacetylase 1 (Homo sapiens) (UniProt Q13547). In words: Inhibition of HDAC1 in human HeLa-S3 cell lysates assessed as remaining activity at […] preincubated for 15 mins followed by HDAC-Glo substrate addition measured after 30 to 40 mins by […] relative to control.
Experiment [8] concerns the target Histone deacetylase 2 (Homo sapiens) (UniProt Q92769). In words: Inhibition of HDAC2 in human HeLa-S3 cell lysates assessed as remaining activity at […] preincubated for 15 mins followed by HDAC-Glo substrate addition measured after 30 to 40 mins by […] relative to control.
Experiment [9] has as its target Histone deacetylase 3 (Homo sapiens) (UniProt O15379). In words: Inhibition of HDAC3 in human HeLa-S3 cell lysates assessed as remaining activity at […] preincubated for 15 mins followed by HDAC-Glo substrate addition measured after 30 to 40 mins by […] relative to control.
For experiment [10], the target named is T2, Protein deacetylase HDAC6 (Homo sapiens) (UniProt Q9UBN7).
T2 sequence (whole entry): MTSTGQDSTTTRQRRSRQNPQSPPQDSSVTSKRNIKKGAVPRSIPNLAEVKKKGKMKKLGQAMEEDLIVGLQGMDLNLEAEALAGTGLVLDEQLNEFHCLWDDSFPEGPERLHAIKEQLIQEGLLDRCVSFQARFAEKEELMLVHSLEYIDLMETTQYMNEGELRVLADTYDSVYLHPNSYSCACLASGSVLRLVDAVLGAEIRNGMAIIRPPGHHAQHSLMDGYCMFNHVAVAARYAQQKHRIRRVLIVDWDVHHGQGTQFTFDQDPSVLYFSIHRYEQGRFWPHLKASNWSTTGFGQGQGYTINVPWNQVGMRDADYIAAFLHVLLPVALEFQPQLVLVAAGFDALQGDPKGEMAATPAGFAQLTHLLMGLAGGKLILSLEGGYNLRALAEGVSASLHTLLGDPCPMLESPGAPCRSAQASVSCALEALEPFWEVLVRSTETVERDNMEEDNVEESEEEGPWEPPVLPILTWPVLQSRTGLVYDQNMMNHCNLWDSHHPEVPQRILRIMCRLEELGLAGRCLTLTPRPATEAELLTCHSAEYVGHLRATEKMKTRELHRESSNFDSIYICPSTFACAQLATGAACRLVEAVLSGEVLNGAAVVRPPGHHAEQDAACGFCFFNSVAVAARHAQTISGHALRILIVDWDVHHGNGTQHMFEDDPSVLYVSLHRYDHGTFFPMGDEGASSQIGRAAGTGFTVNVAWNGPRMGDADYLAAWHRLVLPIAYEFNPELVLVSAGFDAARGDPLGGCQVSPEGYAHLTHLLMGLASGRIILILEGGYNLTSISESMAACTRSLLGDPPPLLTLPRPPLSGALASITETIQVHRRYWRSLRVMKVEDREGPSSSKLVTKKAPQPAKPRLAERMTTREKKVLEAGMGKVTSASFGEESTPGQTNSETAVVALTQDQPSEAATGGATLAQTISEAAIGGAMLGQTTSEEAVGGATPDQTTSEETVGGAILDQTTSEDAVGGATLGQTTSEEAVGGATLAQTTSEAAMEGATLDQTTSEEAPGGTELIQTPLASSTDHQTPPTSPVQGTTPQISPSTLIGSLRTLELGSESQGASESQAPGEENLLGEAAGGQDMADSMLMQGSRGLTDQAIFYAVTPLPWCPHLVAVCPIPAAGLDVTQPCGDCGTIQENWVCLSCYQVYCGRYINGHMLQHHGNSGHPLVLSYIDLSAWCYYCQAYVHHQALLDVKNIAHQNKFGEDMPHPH
In words: Inhibition of HDAC6 in human HeLa-S3 cell lysates assessed as remaining activity at […] preincubated for 15 mins followed by HDAC-Glo substrate addition measured after 30 to 40 mins by […] relative to control.

Histone deacetylase 2 (Homo sapiens), sequence (Q92769 whole entry): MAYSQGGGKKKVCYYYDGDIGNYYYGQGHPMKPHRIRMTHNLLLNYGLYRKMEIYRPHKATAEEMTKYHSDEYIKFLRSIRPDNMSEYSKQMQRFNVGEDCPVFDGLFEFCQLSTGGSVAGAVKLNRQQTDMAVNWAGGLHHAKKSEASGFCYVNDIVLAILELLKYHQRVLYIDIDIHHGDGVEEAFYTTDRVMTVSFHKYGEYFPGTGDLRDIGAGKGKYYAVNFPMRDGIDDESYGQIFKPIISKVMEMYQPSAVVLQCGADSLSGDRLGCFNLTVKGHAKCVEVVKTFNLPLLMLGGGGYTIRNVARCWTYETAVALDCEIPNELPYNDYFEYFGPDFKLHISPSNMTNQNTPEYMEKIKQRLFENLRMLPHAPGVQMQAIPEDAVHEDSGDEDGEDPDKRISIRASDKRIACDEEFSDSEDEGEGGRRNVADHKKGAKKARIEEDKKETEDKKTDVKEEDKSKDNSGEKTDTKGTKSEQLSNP
Histone deacetylase 3 (Homo sapiens), sequence (O15379 whole entry): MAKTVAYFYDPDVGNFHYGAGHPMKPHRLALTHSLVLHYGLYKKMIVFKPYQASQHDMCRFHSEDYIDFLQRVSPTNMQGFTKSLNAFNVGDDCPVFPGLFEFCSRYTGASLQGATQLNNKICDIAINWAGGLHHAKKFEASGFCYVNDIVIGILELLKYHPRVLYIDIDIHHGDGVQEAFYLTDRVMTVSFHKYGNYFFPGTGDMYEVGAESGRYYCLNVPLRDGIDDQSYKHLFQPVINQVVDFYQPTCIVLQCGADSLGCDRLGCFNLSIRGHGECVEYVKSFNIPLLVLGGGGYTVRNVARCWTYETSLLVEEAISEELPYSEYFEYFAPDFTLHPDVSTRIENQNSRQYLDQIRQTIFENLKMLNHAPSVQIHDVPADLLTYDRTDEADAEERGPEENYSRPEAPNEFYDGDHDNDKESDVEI
Histone deacetylase 1 (Homo sapiens), sequence (Q13547 whole entry): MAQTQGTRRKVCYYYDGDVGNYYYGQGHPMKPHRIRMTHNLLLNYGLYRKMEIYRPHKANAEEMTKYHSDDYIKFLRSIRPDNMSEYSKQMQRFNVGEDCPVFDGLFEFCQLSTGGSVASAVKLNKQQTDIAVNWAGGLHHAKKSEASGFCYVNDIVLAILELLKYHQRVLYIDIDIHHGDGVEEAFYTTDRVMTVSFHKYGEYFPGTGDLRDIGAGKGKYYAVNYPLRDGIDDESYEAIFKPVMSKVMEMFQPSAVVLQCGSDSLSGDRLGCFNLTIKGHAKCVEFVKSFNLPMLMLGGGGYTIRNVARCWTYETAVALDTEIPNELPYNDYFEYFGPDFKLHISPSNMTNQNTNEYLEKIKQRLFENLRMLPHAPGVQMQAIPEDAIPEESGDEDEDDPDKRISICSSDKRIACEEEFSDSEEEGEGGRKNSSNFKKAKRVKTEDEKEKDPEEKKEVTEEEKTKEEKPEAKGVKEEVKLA

As to `CC(CCCC(=O)Nc1ccccc1)CCC(=O)NO` (stereo not given), the IC50 in experiment [1] was 3.3 µM. Further, the Activity is 17% in experiment [2]; 38% in experiment [3]; 60% in experiment [4]; 79% in experiment [5]; 91% in [6]; 75% in experiment [7]. In addition, the Activity in [8] is 90%; in experiment [9] it was 78%; in experiment [10], 26%.

The record behind these values is ChEMBL document CHEMBL4251567 (Eur J Med Chem, 2018).
